Common to all, as to type: functional
Assay [1] deals with Cancer cell lines. In words: Ratio of 5-FU LC50 to compound LC50 for human ovarian cancer cells. The method, boiled down:
(§1)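 Compounds passing the NCI single-dose primary screen were retested across the 60 human tumour cell lines (nine subpanels) over a 5-log dose range. GI50, TGI and LC50 were recorded for each cell line, with 5-fluorouracil run as the reference drug. Subpanel values for compound and 5-FU were then compared.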

For assay [2], the system named is Leukemia cell. In words: Ratio of 5-FU LC50 to compound LC50 for human leukemia cells. The method in brief:
as §1

The test system of assay [3] is Leukemia cell. As to the kind of experiment: Ratio of 5-FU GI50 to compound GI50 for human leukemia cells. The method, boiled down:
as §1

The next assay concerns Melanoma cell. As to the kind of experiment: Ratio of 5-FU LC50 to compound LC50 for human melanoma cells. The method, boiled down:
as §1

In assay [4] the test system is Cancer cell lines. As to the kind of experiment: Ratio of 5-FU GI50 to compound GI50 for human ovarian cancer cells. The method, boiled down: as §1
Assay [5] concerns Cancer cell lines. As to the kind of experiment: Ratio of 5-FU TGI to compound TGI for human colon cancer cells.
The subject of assay [6] is Cancer cell lines. As to the kind of experiment: Ratio of 5-FU TGI to compound TGI for human ovarian cancer cells.
Assay [7] has as its system Cancer cell lines. As to the kind of experiment: Ratio of 5-FU TGI to compound TGI for human breast cancer cells.
Assay [8] concerns Cancer cell lines. As to the kind of experiment: Ratio of 5-FU TGI to compound TGI for human renal cancer cells.
Assay [9] relates to Cancer cell lines. In words: Ratio of 5-FU LC50 to compound LC50 for human renal cancer cells. The method in brief: as §1
For the next assay, the system named is RPMI-8226. In words: Growth inhibition of human RPMI8226 cells at 10 uM after 48 hrs. The conditions noted are these: RPMI-8226, 48 h, read-out: GI. The method, boiled down: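 Single-dose primary screen in the NCI 60 human tumour cell line panel, run at the NCI facility. The panel covers nine subpanels: leukaemia, non-small cell lung, colon, CNS, melanoma, ovarian, renal, prostate and breast. Read-out was percent growth of treated cells, shown as a mean graph and reported as percent growth inhibition.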

For `COc1cc(/C=C2\CCCc3c2nc(C)nc3-c2cc(OC)c(OC)c(OC)c2)cc(OC)c1OC`, the RatioLC50 in the assay on Cancer cell lines [1], in the assay with Leukemia cell [2], in the assay on Melanoma cell and in the assay with Cancer cell lines [9] was 15 each time. Moreover, the RatioGI50 in the assay with Leukemia cell [3] and in the assay with Cancer cell lines [4] was 15 each time. Further, the Ratio in the assay with Cancer cell lines [5], in the assay on Cancer cell lines [6], in the assay on Cancer cell lines [7] and in the assay with Cancer cell lines [8] was 15 in each case.

For `COc1ccc(/C=C2\CCCc3c2nc(C)nc3-c2ccc(OC)cc2)cc1`, in the assay with RPMI-8226, the inhibition of growth at 10 µM is 50.1%.

As to `COc1ccc(/C=C2\CCCc3c2nc(N)nc3-c2ccc(OC)c(OC)c2)cc1OC`, in the assay on RPMI-8226, the inhibition of growth at 10 µM came out at 84.8%.

`COc1ccc(/C=C2\CCCc3c2nc(N)nc3-c2ccc(OC)cc2)cc1`: in the assay with RPMI-8226, the inhibition of growth at 10 µM came to 42.3%.

Consider `COc1cc(/C=C2\CCCc3c2nc(N)nc3-c2cc(OC)c(OC)c(OC)c2)cc(OC)c1OC`, for which the RatioLC50 with Cancer cell lines [1], with Leukemia cell [2], in the assay on Melanoma cell and in the assay on Cancer cell lines [9] was 15 in each case. Moreover, the RatioGI50 in the assay on Leukemia cell [3] and in the assay with Cancer cell lines [4] was 15 in each case. For the same compound, the Ratio in the assay on Cancer cell lines [5], in the assay on Cancer cell lines [6], with Cancer cell lines [7] and in the assay on Cancer cell lines [8] was 15 throughout.

`COc1cc(/C=C2\CCCC3=C(c4cc(OC)c(OC)c(OC)c4)Nc4ccccc4N=C32)cc(OC)c1OC`: the RatioLC50 in the assay on Cancer cell lines [1], with Leukemia cell [2], with Melanoma cell and in the assay with Cancer cell lines [9] was 11 each time. The RatioGI50 in the assay with Leukemia cell [3] and in the assay with Cancer cell lines [4] was 11 in each case. For the same compound, the Ratio in the assay with Cancer cell lines [5], with Cancer cell lines [6], in the assay with Cancer cell lines [7] and in the assay on Cancer cell lines [8] was 11 throughout.

For `Cc1nc2c(c(-c3ccc(Br)cc3)n1)CCC/C2=C\c1ccc(Br)cc1`, the inhibition of growth at 10 µM with RPMI-8226 was 73.7%.

`COc1ccc(/C=C2\CCCC3=C(c4ccc(OC)cc4)Nc4ccccc4N=C32)cc1`: the inhibition of growth at 10 µM in the assay on RPMI-8226 was determined as 74.3%.

Source of the values: ChEMBL document CHEMBL3112482, “Nonclassical antifolates, part 5. Benzodiazepine analogs as a new class of DHFR inhibitors: synthesis, antitumor testing and molecular modeling study” (Eur J Med Chem, 2014).
